Sampled rows, rich in hits. Any-hit rate of the full collection: about 2.5%.
SENP6 block: inhibitors of human SENP6 protease. Q9GZR1. Recombinant SENP6 catalytic domain, aminoluciferin luminescence. inhibition, % at 10 µM. hit rate 1.8% among 330,000. AID 2599;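 active means inhibition above about 50% at the single tested dose, limit read from the data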;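 further: plate controls were DMSO wells with enzyme for no effect and DMSO wells lacking enzyme for full effect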
SENP8 block-1: SENP8 (human) protease inhibition; Q96LD8; recombinant SENP8, Nedd8 substrate fluorescence; inhibition, % at 20 µM; hit rate 0.64% among 360,000; AID 602440; in the data active means inhibition mostly above about 40%, no sharp cut-off; inactive means mostly below about 27%
SENP1 inh: blocks the human SENP1 SUMO protease catalytic domain | recombinant SENP1 catalytic domain, CyPet-SUMO1-YPet FRET cleavage | Q9P0U3 | hit rate 0.21% among 360,000 | inhibition, % at 10 µM;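 active means inhibition at least 30% at 10 µM, raw YFP signal under a set limit, fluorescence ratio 0.5 to 1.5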;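 further: 0% = enzyme with DMSO and 100% = no enzyme wells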
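Material: hSENP1 catalytic domain, recombinant; medium: Tris pH 8 with BME, BSA, NP40 and catalase; compound: single concentration of 10 µM compound, 0.5% DMSO final; technique: FRET read of cyan and yellow fluorescence; timing: 50 min enzyme reaction, room temperature, light-protected; reagent: SFCypet-SUMO1-SFYpet substrate at 25 nM; control set: no-enzyme low, enzyme-DMSO high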
SENP7 block: blocks the human protease SENP7; recombinant SENP7, Z-RLRGG-aminoluciferin luminescence, 40 min; hit rate 1.5% among 330,000; AID 434973; Q9BQF6; inhibition, % at 5 µM;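 active means inhibition above about 50% at the single test dose, limit read from the data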;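 further: plate controls were DMSO with enzyme for no effect and no enzyme buffer wells for full effect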
Target sequence (Q9BQF6 706-1050 limits assumed): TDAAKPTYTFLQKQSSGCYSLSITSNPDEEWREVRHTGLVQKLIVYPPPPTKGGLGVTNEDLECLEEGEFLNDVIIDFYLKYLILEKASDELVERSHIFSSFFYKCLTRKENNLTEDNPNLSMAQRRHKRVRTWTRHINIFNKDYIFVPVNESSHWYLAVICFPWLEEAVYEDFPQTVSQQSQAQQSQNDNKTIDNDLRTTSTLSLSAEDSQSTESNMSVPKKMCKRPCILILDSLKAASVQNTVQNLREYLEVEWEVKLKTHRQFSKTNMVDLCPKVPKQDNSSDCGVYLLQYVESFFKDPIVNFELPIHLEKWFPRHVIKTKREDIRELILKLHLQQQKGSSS
SENP8 block-2: blocks the human protease SENP8 | inhibition, % at 10 µM | purified SENP8, Z-RLRGG-aminoluciferin cleavage, luminescence | hit rate 1.2% among 330,000; in the data active means inhibition above about 50%
* hit, by the source's call; i = inactive; / = no result given.

SMILES	SENP6 block	SENP8 block-1	SENP1 inh	SENP7 block	SENP8 block-2
CC[n+]1c(/C=C/c2ccc(N(C)C)cc2)ccc2ccccc21	/	47*	13	/	/
Cc1c(-n2c(SCC(=O)NC(C)C)nc3ccccc3c2=O)c(=O)n(-c2ccccc2)n1C	17	3	0	-2	-2
COc1ccc(CN2C(=O)C(CC(=O)NCCN3CCOCC3)CC(C(=O)N3CCOCC3)=C2C)cc1 (centres undefined)	/	16	1	/	/
Cc1ccc(S(=O)(=O)N2C[C@H]3[C@H]4C(=O)N(Cc5ccccc5)C(=O)[C@H]4CC(=O)[C@H]3[C@@H]2c2ccccc2)cc1	/	7	2	/	/
COc1cccc(-c2nc(N3CCCCC3C)c3ccccc3n2)c1O (centres undefined)	-1	47*	3	9	0
FC(F)(F)c1ccccc1NC(=S)Nc1cccc2cnccc12	/	-119	-7	/	/
COc1ccccc1-c1oc2ccccc2c1C#CC1(O)CCCCC1	2	-475	-13	5	-4
Cc1sc2nc3c4ccccc4c(NCc4ccco4)nn3c(=O)c2c1C	72*	-485	-54	76*	71*
O=C(Cc1ccccc1)Nc1cccc([N+](=O)[O-])c1	-1	13	1	2	5
NC(=O)c1ccccc1OCc1nnc(-c2ccccc2Br)o1	6	0	-1	-7	0
COc1ccc(C(c2c(C)n(C)n(-c3ccccc3)c2=O)c2c(C)n(C)n(-c3ccccc3)c2=O)cc1OC	-15	11	-1	6	5
Nc1[nH]n(-c2ccccc2)c(=O)c1N=Nc1ccc2ncsc2c1	11	56*	5	-6	-1
Cc1cccc(NC(=O)C2CC(O)CN2C(=O)Oc2ccccc2)c1 (centres undefined)	0	2	0	2	8
Cc1cc2nn(-c3ccccc3)nc2cc1NC(=O)c1cccs1	14	-60	0	7	-16
CC(C)(C)c1cc[n+](-c2[nH]c(=O)sc2/C=N/NC([S-])=Nc2ccccc2)cc1	-2	25*	46*	4	4
CC(C)C(=O)NC(c1cccs1)c1cc([N+](=O)[O-])c2cccnc2c1O (centres undefined)	20	44*	1	18	5
Cc1occc1C(=O)Nc1cccc(/C=C/C(=O)O)c1	29	20	1	11	-4
CN(C)C(/C=C/Nc1ccc(C#N)cc1)=C(C#N)C#N	-2	22	-8	100*	1
C#Cc1cccc(NC(=O)c2ccc(Cl)cc2Cl)c1	73*	11	0	74*	62*
O=c1c(C=NCCN2CCNCC2)c(-c2ccccc2)[nH]n1-c1ccc([N+](=O)[O-])cc1	93*	/	/	84*	90*
COC(=O)c1ccc2c(CCO)c[nH]c2c1	2	i	-5	-1	0
CN(CC(=O)Nc1ccccc1Cl)C(=O)Cn1cc(C(F)(F)F)cc(Cl)c1=O	-4	6	2	5	8
Cc1cc(O)c2c(c1)C(=O)[C@@]13Oc4c5c(c(O)c6c(O)cc(C)cc46)C(=O)C[C@H](O)[C@H]5[C@@H]1[C@@H](O)CC(=O)C3=C2O	/	-4	33*	/	/
CC(C)c1ccc([C@@H]2O[C@H](C)CC3=C2C(=O)OC(C)(C)O3)cc1	/	7	-1	/	/
C=C(c1cn(C(C)=O)c2ccccc12)c1cn(C(C)=O)c2ccccc12	/	-6	-3	/	/
SMILES	SENP6 block	SENP8 block-1	SENP1 inh	SENP7 block	SENP8 block-2
O=C(NCc1ccc(F)cc1)c1cc(C2CCCN(C(=O)c3ccccn3)C2)on1 (centres undefined)	/	14	3	/	/
O=C(O)CN1C(=O)/C(=C/C=C/c2ccccc2)SC1=S	-11	4	1	-8	-19
CCOC(=O)CCSc1nc(C)cc(C(F)(F)F)c1C#N	-5	-28	76*	-13	-5
O=C(NCc1ccccc1)c1ccc2c(=O)[nH]c3c(C(=O)NCC4CCCO4)sc(=S)n3c2c1 (centres undefined)	31	17	38*	-1	13
CN1CCN(C2=C(Cl)C(=O)c3ccccc3C2=O)CC1	/	73*	1	/	/
CC(=O)NC(CC(=O)N(C)Cc1cccc(Cl)c1Cl)c1ccccc1 (centres undefined)	-2	16	0	-4	9
N=C1C=CC=C2C1=NC1(CCCCC1)N2O	11	36*	4	1	10
CCN(Cc1ccccc1)c1ccc(N=Nc2nn(C)c(C)c2[N+](=O)[O-])cc1	-32	39	5	-4	3
O=S(=O)(Nc1ncccn1)c1ccc(NC(=S)Nc2ccc(Cl)cc2)cc1	70*	39	1	0	-2

Bioassay records as filed in PubChem BioAssay.
